Assay outcomes as filed in PubChem.
Measles CPE: protection of cells from measles virus | 1.5% of 140,000 active | Measles virus-infected cells, CPE protection, absorbance | protection (pct of control), % at 4 µM | AID 841; in the data active = protection mostly above about 24%, no sharp cut-off; inactive = mostly below about 26%
Yeast lifespan up: yeast lifespan extension; S. cerevisiae growth with nicotinamide, OD615; deaD strain in restrictive glucose medium; inhibition of the nicotinamide effect, % at 10 µM; 0.68% of 130,000 active; AID 775;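 active = inhibition above a set limit, placed 3 SD over the median of all compounds, cut at about 26% in these data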;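 note: 0% = nicotinamide-treated wells and 100% = cells grown without nicotinamide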
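Buffer or medium: CSMM-D glucose medium, restrictive; test system: modified budding yeast, DeaD strain; compound: single dose 10 µM compound, 0.25% DMSO; schedule: culture preincubation 4 h, compound exposure 48 h, both 30 °C; detection: optical density (absorbance) at 615 nm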
RAM inhibit: blocks the yeast RAM network; AID 868; inhibition, % at 50 µM; S. cerevisiae dse1pr::URA3 reporter, 5-FOA growth OD615, 2 d; analog-sensitive cbk1-as2 kinase mutant strain; 1.8% of 190,000 active;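 active = inhibition above a set limit, 3 SD over mean compound inhibition, cut at about 8.4% in these data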;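 note: 0% = DMSO-only wells with no growth and 100% = 10 µM 1-NA-PP1 full growth; inhibition rescues growth on 5-FOA so higher OD means more RAM inhibition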
MDM2 E3 inh: Mdm2 E3 ligase (human) inhibition; signal enhancement, % at 5 µM; Q00987; AID 1230; 0.11% of 210,000 active; cell-based MDM2 ubiquitination luciferase reporter, 2 h; 0 = plate control, 100 = twice control, blank-subtracted;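 active = signal enhancement of 30% or more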;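 note: luminescence tracks abundance of the self-degrading MDM2-luciferase fusion protein; higher signal means inhibition of MDM2 E3 ligase activity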
Target sequence (Q00987 whole entry, looked up, the tested form may be a part): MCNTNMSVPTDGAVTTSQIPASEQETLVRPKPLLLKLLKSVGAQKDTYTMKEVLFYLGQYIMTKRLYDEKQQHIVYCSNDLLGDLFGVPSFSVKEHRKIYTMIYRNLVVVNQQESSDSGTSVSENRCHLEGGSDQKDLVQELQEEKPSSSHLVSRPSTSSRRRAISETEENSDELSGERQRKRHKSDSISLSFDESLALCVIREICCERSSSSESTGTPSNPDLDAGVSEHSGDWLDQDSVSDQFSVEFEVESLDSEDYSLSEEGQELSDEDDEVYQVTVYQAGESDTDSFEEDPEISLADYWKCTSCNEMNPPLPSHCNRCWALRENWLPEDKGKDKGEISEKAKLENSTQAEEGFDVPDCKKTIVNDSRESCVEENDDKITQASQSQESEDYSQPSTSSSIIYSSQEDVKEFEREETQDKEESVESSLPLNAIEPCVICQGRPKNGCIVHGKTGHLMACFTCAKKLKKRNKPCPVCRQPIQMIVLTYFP
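Timing – 2 h compound exposure at 37 °C · Assay system – mammalian cells stably expressing self-ubiquitinating, self-degrading MDM2 E3–luciferase fusion · Amount – 2000 cells seeded into each well · Measure – % luminescence enhancement versus blank-corrected plate control mean · Measured by – SteadyLite luminescence, 15 min reagent step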
INS promoter inh: TRM-6 insulin promoter activity inhibition; 0.9% of 130,000 active; inhibition, % at 2 µM; TRM-6 cells (human fetal islet line), insulin promoter-eGFP reporter, imaging; reporter expression induced with tamoxifen;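 active = inhibition above the mean plus 3 SD, with well images judged a real hit on visual review, cut at about 60% in these data, passing the limit was not always enough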
BB579 growth dn: yeast BB579 growth reduction in restrictive medium | 0.51% of 140,000 active | inhibition, % at 10 µM | S. cerevisiae BB579 growth, OD615, 48 h;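 active = inhibition above a set limit, 3 SD over the mean compound inhibition, cut at about 44% in these data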
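System: Saccharomyces cerevisiae DeaD strain BB579, replicative lifespan model yeast. Buffer or medium: restrictive glucose-based CSMM-D medium. Doses: one dose, 10 µM compound with 0.25% DMSO. Timing: 4 h preincubation and 48 h exposure at 30 °C. Detection: turbidity as optical density at 615 nm. Benchmarks: amphotericin B 10 µg/mL, positive.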
The depositor's hits bear a star; x = no result given. Rows were chosen to be rich in hits. Some 4% of all compounds tested hit in one or more screens of this group.

SMILES | Measles CPE | Yeast lifespan up | RAM inhibit | MDM2 E3 inh | INS promoter inh | BB579 growth dn
CCCCc1nc(N2CCOCC2)c(C#N)c2c1CCCC2 | 56* | -26 | 0 | -10 | x | 15
O=S(=O)(c1ccc(Cl)cc1)N1CCC2(CC1)CO2 | x | x | 0 | -1 | x | x
Cc1sc(N/N=C/c2ccco2)nc1-c1ccccc1 | 18 | -7 | 2 | -16 | 15 | -36
CCCCCC/C(=N/O)c1ccccn1 | 12 | -19 | -2 | -10 | x | 100*
CC(C)N1C(=O)CCC1C(=O)NCCc1ccc(Cl)cc1 (stereo not given) | 30* | 3 | 4 | x | 15 | -35
CCC(C)NS(=O)(=O)c1ccc(NC(=O)C(Sc2ccccc2)c2ccccc2)cc1 (stereo not given) | 32* | 4 | 1 | -6 | 38 | -9
Cc1c(C(=O)OCC(=O)NCC2CCCO2)cccc1[N+](=O)[O-] (stereo not given) | x | x | 0 | -5 | x | x
CCOC(=O)N1CCC(NC(=O)C2CCN(c3ccc(N4CCOCC4)nn3)CC2)CC1 | 48* | -24 | 1 | -19 | 29 | -40
CNc1ccccc(-c2ccc3ccccc3n2)c1=O | 17 | 32* | 0 | -8 | -15 | -14
Cc1cc(C)c2c(N)c(C(=O)NC3CCCC3)sc2n1 | x | x | 0 | -21 | x | x
C=CCn1c(SCC(=O)OCC)nc2cc(C(=O)NCc3ccco3)ccc2c1=O | 2 | -8 | 3 | -16 | -44 | -31
CN1c2ccccc2C(O)=C(C(=S)Nc2ccc(F)c(Cl)c2)S1(=O)=O | 41* | -12 | 6 | -5 | 8 | -37
CN(C)c1ccc(P(=O)(OCc2ccccc2)C(O)c2ccccc2)cc1 (stereo not given) | x | x | x | -13 | x | x
CCCCCn1c(SCC2CCCO2)nc2cc(C(=O)N3CCC(C(N)=O)CC3)ccc2c1=O (stereo not given) | 55* | -4 | 2 | -19 | 44 | -18
CSc1ccccc1NC(=O)c1ccccc1C | x | x | 2 | -6 | x | x
CNc1nc(SC(C)C(=O)Nc2ccc(Cl)c(Cl)c2)nc(N2CCOCC2)n1 (stereo not given) | x | x | 5 | -5 | 21 | x
COc1ccc(CN(CC2CCC(C(=O)O)CC2)C(=S)Nc2ccc(C)c(Cl)c2)cc1 (stereo not given) | x | x | 2 | -6 | x | x
COCCNC(=S)N(CCc1c(C)[nH]c2ccc(Cl)cc12)Cc1cccs1 | x | x | 9.8* | 0 | -111 | x
O=c1cc(-c2ccccc2)c2ccccc2[nH]1 | 76* | -9 | 2 | -2 | x | 9
CC(C)(C)C(=O)Nc1cc(S(=O)(=O)Nc2ccc(Cl)cc2)ccc1Cl | 4 | 8 | 11* | -8 | 0 | -25
O=C(/C=C/c1ccc(N2CCC(c3ccccc3)=N2)cc1)c1ccccc1 | x | x | 11* | -10 | -456 | x
CCN(CC)c1ccc(NC(=O)C2CC(=O)N(Cc3ccccc3)C2)cc1 (stereo not given) | x | x | 1 | -16 | 38 | x
CCc1cccc(C)c1NC(=S)N(CCCN1CCOCC1)Cc1cccnc1 | x | x | 3 | -7 | x | x
CC1(C)CC(=NOC(=O)c2ccccc2)CC(C)(C)N1O | 26 | -6 | 0 | 0 | 24 | 74*
Cc1ccc(Cn2ccc(NC(=O)c3nc4ncccn4n3)n2)cc1 | 39* | -12 | 3 | 7 | 51 | 2
SMILES | Measles CPE | Yeast lifespan up | RAM inhibit | MDM2 E3 inh | INS promoter inh | BB579 growth dn
c1ccc(-c2nnc(CSc3nc4ccccc4[nH]3)o2)cc1 | 33* | -8 | 1 | -3 | x | 10
C=C(C)CSc1[nH]c(=O)cc(C)c1C#N | x | x | 1 | -2 | -150 | x
COc1cccc(C(=O)Nc2ccccc2F)c1 | x | x | 0 | -1 | x | x
Cc1nn(-c2ccccc2)c(C)c1N | x | x | 1 | 2 | 75* | x
CCOC(=O)c1c(NC(=O)C2C3C=CC(C3)C2C(=O)O)sc2c1CCC(CC)C2 (stereo not given) | 29 | 42* | 1 | -9 | 27 | -15
N#C/C(=N/O)c1nc(-c2ccc(F)cc2)cs1 | 11 | -3 | -1 | -9 | -67 | 54*
CC1(C)CC(=O)C(C(C2=C(O)CC(C)(C)CC2=O)c2ccc(Br)s2)C(=O)C1 (stereo not given) | 25 | 30* | -1 | -20 | x | -8
CCCC(=O)N1CCN(c2ccc(NC(=O)c3cc4ccccc4o3)cc2)CC1 | 60* | -7 | 3 | -12 | -69 | -15
CCCCOc1ccc(C(=O)N/C(=C/C=C/c2ccccc2)C(=O)NCCCO)cc1 | 48* | 2 | 0 | -7 | 28 | -15
CCOC(=O)c1nc(Nc2ccc(N3CCC(C)CC3)cc2)c2ccccc2n1 | x | x | -1 | -9 | x | x
COc1ccc(C(=O)N/N=C/c2sc3ccccc3c2O)cc1 | 3 | -2 | 0 | -16 | 50 | 85*
CCOC(=O)c1nnn(-c2nonc2N)c1CN1CCc2ccccc2C1 | 38 | 62* | -1 | -4 | 46 | -38
O=C1c2cccc3cccc(c23)C(=O)N1c1ccncc1 | 23* | x | 1 | -5 | 58 | 26
O=C(O)CCc1ccc(-c2cccs2)n1CCc1ccccc1 | x | x | 9.5* | -1 | x | x
O=C(NCc1cccs1)C1CCN(S(=O)(=O)c2ccccc2F)CC1 | x | x | x | -94 | x | x
CN1CCN(C(=O)C2=C[C@@H](c3csc4ccccc34)C[C@@H](OCc3ccc(CO)cc3)O2)CC1 | x | x | 0 | x | x | x
C/C(N)=C(/C#N)C(=O)CSc1nc2scc(-c3ccccc3)c2c(=O)n1C | x | x | 9.6* | -11 | -45 | x
CCOc1cc(/C=N/Nc2ccccc2Cl)ccc1OCC(=O)O | 3 | -9 | -2 | -16 | x | 96*
CCCc1nnc(NC(=O)CCC(=O)N2CCN(CCn3c(C)ccc3C)CC2)s1 | 31* | -8 | 2 | 6 | -7 | -32
CC(=O)c1ccc(-c2ccc(C(=O)NC3CCCCCC3)o2)cc1 | x | x | 2 | 1 | 33 | x
O=C(CN1CCCCCC1)NCc1ccccc1 | x | x | 0 | -8 | x | x
CCOc1ccc(/C=N/NC(=O)c2nnn(-c3nonc3N)c2-c2ccc(OCC)cc2)cc1 | 5 | 2 | 9.4* | -5 | 25 | -24
COc1ccc(NC(=O)CSc2nnc(-c3ccccc3Cl)n2Cc2ccco2)c(OC)c1 | 14 | -10 | -1 | -9 | 27 | -17
CCc1ccc(NC(=S)N(CCN2CCOCC2)Cc2ccccc2F)cc1 | x | x | 1 | -13 | -100 | x
CC1(C)CC(=O)c2c(O)cc(OCc3ccc(Br)cc3)cc2O1 | 31 | -3 | 8.7* | -9 | -23 | -45
Cc1ccc(S(=O)(=O)N2CCC(=O)N(C(COCc3cccc(Cl)c3)C(C)C)CC2)cc1 (stereo not given) | 15 | 4 | 8.6* | x | -95 | -34
CCN(CC)CCNC(=O)c1c(O)c2cccc3c2n(c1=O)CCC3 | 9 | 26 | 0 | -20 | 3 | -34
